For experiment [1], the target named is T1, N-acylethanolamine-hydrolyzing acid amidase (Homo sapiens) (UniProt Q02083).
T1 sequence (whole entry): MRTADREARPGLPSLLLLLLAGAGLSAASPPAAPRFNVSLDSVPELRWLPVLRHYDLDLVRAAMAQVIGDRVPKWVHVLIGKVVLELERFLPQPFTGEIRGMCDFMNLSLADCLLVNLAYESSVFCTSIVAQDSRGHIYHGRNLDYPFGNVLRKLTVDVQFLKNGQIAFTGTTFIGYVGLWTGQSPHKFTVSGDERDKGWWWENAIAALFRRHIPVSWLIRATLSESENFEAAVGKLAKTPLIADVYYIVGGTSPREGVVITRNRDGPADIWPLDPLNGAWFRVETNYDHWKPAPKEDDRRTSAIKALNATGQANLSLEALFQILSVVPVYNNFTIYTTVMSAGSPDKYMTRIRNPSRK
As to the kind of experiment: Inhibition of human recombinant NAAA expressed in human HEK293 cells assessed as conversion of [1,2-14C]palmitoylethanolamine to [1,2-14C]ethanolamine at 50 uM by liquid scintillation counting. Type of experiment: cell-based.

For experiment [2], the target named is T2, N-acylethanolamine-hydrolyzing acid amidase (Homo sapiens, UniProt Q02083).
T2 sequence (Q02083 whole entry): T1 sequence (whole entry)
Description: Inhibition of human recombinant NAAA expressed in human HEK293 cells assessed as conversion of [1,2-14C]palmitoylethanolamine to [1,2-14C]ethanolamine by liquid scintillation counting.

The target in experiment [3] is T2, N-acylethanolamine-hydrolyzing acid amidase. As to the kind of experiment: Inhibition of NAAA.
In experiment [4] the target is T3, Fatty-acid amide hydrolase 1 (Homo sapiens) (UniProt O00519).
T3 sequence (whole entry): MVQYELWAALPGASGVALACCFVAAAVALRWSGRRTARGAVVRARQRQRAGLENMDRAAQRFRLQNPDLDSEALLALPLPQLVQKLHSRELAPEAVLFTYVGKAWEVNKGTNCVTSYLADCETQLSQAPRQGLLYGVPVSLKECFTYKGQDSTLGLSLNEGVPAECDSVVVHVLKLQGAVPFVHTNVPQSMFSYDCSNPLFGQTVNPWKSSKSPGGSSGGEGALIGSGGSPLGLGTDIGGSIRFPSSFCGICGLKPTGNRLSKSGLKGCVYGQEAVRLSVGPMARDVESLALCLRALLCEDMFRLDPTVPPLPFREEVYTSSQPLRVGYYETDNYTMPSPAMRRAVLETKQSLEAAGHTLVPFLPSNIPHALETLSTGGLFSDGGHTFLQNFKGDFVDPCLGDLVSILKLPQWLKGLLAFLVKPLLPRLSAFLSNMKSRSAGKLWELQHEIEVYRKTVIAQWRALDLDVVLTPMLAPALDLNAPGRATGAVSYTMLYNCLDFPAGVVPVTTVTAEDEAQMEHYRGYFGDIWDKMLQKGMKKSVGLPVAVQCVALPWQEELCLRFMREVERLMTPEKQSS
As to the kind of experiment: Inhibition of FAAH up to 50 uM.

In experiment [5] the target is Cannabinoid receptor 1 (Homo sapiens) (UniProt P21554). Description: Displacement of [3H]CP-55940 from human recombinant CB1 receptor expressed in HEK293 cells up to 50 uM after 90 mins. It counts as cell-based. A general note: In a radioligand displacement assay an active substance lowers the binding of a labelled ligand.
Experiment [6] has the same target. Description: Inhibition of CB1 receptor in intact human HEK293 cells assessed as 2-arachidonoylglycerol level by LC-APCI-MS analysis. Type of experiment: cell-based. The method in brief:
(§1)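 Intact HEK-NAAA cells (HEK-293 stably overexpressing human NAAA) were treated. Cellular PEA, AEA, OEA and 2-arachidonoylglycerol were quantified by isotope-dilution liquid chromatography–mass spectrometry and expressed as pmol/mg lipid.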

Experiment [7] concerns the target Peroxisome proliferator-activated receptor (Homo sapiens) (UniProt P37231+Q07869+Q03181). Description: Inhibition of PPAR in intact human HEK293 cells assessed as N-oleoylethanolamine level by LC-APCI-MS analysis. It counts as cell-based. In outline: as §1
For experiment [8], the target named is T1, N-acylethanolamine-hydrolyzing acid amidase (Homo sapiens). As to the kind of experiment: Inhibition of NAAH in human intact HEK293 assessed as N-palmitoylethanolamine level by LC-APCI-MS analysis. Type of experiment: cell-based. In outline:
as §1

Experiment [9] has the same target. As to the kind of experiment: Competitive inhibition of human recombinant NAAA expressed in human HEK293 cells assessed as conversion of [1,2-14C]palmitoylethanolamine to [1,2-14C]ethanolamine by Lineweaver-Burke plot analysis. Type of experiment: cell-based.
The target in experiment [10] is Transient receptor potential cation channel subfamily V member 1 (Homo sapiens) (UniProt Q8NER1). Description: Inhibition of human TRPV1 expressed in HEK293 cells up to 50 uM. Type of experiment: cell-based.
Experiment [11] concerns the target Cannabinoid receptor 2 (Homo sapiens) (UniProt P34972). As to the kind of experiment: Displacement of [3H]CP-55940 from human recombinant CB2 receptor expressed in HEK293 cells up to 50 uM after 90 mins. It counts as cell-based.
In experiment [12] the target is T3, Fatty-acid amide hydrolase 1 (Homo sapiens). Description: Inhibition of FAAH in human intact HEK293 assessed as anandamide level by LC-APCI-MS analysis. It counts as cell-based. In outline:
as §1

The source made the active and inactive calls. No cut-off for these calls is given here.

For orientation: inhibition means the drop in the measured response relative to a control, in per cent. For the molecule `CCCCCCCCCCCCCCCCC(=O)OC1CCCC1`, in experiment [1], the inhibition entry is “inactive”.

Take `CCCCCCCCCCCCCCCCNC(=O)c1ccc([N+](=O)[O-])cc1`: in [1], the inhibition came out at 4%. For the molecule `CCCCCCCCCCCCCCCCNC(=O)C1CCCC1`, the inhibition in [1] amounted to 8%.

On to `CCCCCCCCCCCCCCCC(=O)NC1CCN(Cc2ccccc2)CC1`, for which the inhibition entry in experiment [1] was “inactive”. Still for that read-out and setting: the same measure for `CCCCCCCCCCCCCCCC(=O)NN1CCN(c2ccc(C)c(C)c2)CC1`: “inactive”; for `CCCCCCCCCCCCCCCC(=O)NCCc1cc(OC)cc(OC)c1`: “inactive”. The same measure, in the same setting: the result for `CCCCCCCCCCCCCCCCOC(=O)c1ccc(OC)cc1` reads “inactive”. For orientation: IC50 means the concentration that gives 50% inhibition. For `CCCCCCCCCCCCCCCNC(=O)C1CCCCC1` [CYCLOHEXANECARBOXYLIC ACID PENTADECYLAMIDE], the IC50 in [2] was found to be 17 µM. As to `CCCCCCCCCCCCCCCC(=O)Nc1ccc([N+](=O)[O-])cc1`, in experiment [1], the inhibition came out at 15%. With `CCCCCCCCCCCCCCCC(=O)Oc1ccc(OC)cc1`, the inhibition result in experiment [1] is “inactive”. In turn, `CCCCCCCCCCCCCCCCOC(=O)CC` [HEXADECYLPROPIONATE] showed an IC50 in experiment [3] of 54 µM. `CCCCCCCCCCCCCCCCC(=O)OC1CCC1`: the inhibition result in experiment [1] is “inactive”. In the case of `CCCCCCCCCCCCCCCCOC(=O)NC1CCCCC1`, the inhibition entry in experiment [1] is “inactive”. `CCCCCCCCCCCCCCCNC(=O)CCO` registered an IC50 in [3] of 32 µM. As for `CCCCCCCCCCCCCCCCOC(=O)Nc1ccc(OC)cc1`, the inhibition result in experiment [1] is “inactive”.

Take `CCCCCCCCCCCCCCC(=O)OC1CCC1`: in [1], the inhibition came to 29%. On the same count and under the same terms, the same measure for `CCCCCCCCCCCCCCCC(=O)NN1CCN(c2ccc(F)cc2)CC1`: “inactive”; for `CCCCCCCCCCCCCCCC(=O)OC1CCC1`: 41%. Same read-out and setting: the result for `CCCCCCCCCCCCCCCC(=O)NN1CCN(c2ccc(Cl)cc2)CC1` reads “inactive”; that for `CCCCCCCCCCCCCCCCOC(=O)C1CCCC1`, 17%. As for `CCCCCCCCCCCCCCCC(=O)OC1CCCC1` [CYCLOPENTYL PALMITATE], the inhibition in experiment [1] was 85%. Also, the result in experiment [4], in experiment [5], in [6], in experiment [7], in experiment [10] and in [11] was inactive. The outcome in experiment [12] was inactive. The result in experiment [8] and in experiment [9] was Active. Further, the IC50 in experiment [2] was 10 µM.

Turning to `CCCCCCCCCCCCCCCCOC(=O)c1ccc([N+](=O)[O-])cc1`, in [1], the inhibition stood at 26%. For the molecule `CCCCCCCCCCCCCCCNC(=O)c1ccccc1`, inhibition in [3] was half-maximal at 8.3 µM (IC50). Turning to `CCCCCCCCCCCCCCC(=O)OC1CCCC1`, the inhibition in [1] was determined as 25%. Still for that read-out and setting: the result for `CCCCCCCCCCCCCCCC(=O)Nc1ccc(OC)cc1` reads “inactive”; that for `CCCCCCCCCCCCCCCC(=O)OC1CCCCC1`, 18%; that for `CCCCCCCCCCCCCCCC(=O)NCCc1ccc(OC)cc1`, “inactive”.

With `CCCCCCCCCCCCCCC(=O)OC1CCCCC1`, the inhibition in [1] came to 28%. Same read-out and setting: the same measure for `CCCCCCCCCCCCCCCCNC(=O)c1ccc(OC)cc1`: “inactive”; for `CCCCCCCCCCCCCCCCC(=O)OC1CCCCC1`: “inactive”; for `CCCCCCCCCCCCCCCC(=O)NN1CCN(c2cc(C)ccc2C)CC1`: “inactive”.

These data come from ChEMBL document CHEMBL1158500, “Synthesis and biological evaluation of new potential inhibitors of N-acylethanolamine hydrolyzing acid amidase” (Bioorg Med Chem Lett, 2010).
